# NCF1 inh: p47phox/p22phox peptide binding inhibitors, primary screen, biochemical, uHTS, NADPH oxidase regulatory subunit; Neutrophil cytosol factor 1 (Homo sapiens), P14598; AID 1274, 2008; 220,000 tested, 0.53% active; fluorescence polarization, 2 h; inhibition, % at 24.7 µM;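 active means inhibition above about 30%, limit read from the data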;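 further: 0% = p47phox with labelled peptide and 100% = labelled peptide alone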
# Target sequence (P14598 whole entry, looked up): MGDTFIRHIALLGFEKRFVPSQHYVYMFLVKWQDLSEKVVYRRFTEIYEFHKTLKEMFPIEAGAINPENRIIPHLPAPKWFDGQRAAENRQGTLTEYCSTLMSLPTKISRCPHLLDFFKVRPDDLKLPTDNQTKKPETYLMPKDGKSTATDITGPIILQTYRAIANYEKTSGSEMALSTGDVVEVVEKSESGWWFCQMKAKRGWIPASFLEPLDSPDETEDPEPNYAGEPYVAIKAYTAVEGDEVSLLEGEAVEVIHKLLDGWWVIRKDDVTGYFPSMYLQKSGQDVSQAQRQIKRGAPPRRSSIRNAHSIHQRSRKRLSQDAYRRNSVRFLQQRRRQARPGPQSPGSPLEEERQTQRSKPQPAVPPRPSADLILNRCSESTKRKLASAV
# WT yeast gro inh: growth inhibition of WT strain, primary screen, mitochondrial fusion inhibitor project, WT and mutant strains, chemical genetic; AID 1362, 2008; inhibition, % at 10 µM; mitochondrial fusion phenotypic screen; 190,000 tested, 2.1% active; in the data active means inhibition above about 58%; tested in S. cerevisiae
# Calb biofilm kill: clotrimazole potentiators killing C. albicans biofilm, primary screen, 4-compound mixtures; C. albicans biofilm persisters + clotrimazole, fluorescence viability; primary screen in compound mixtures of four per well; inhibition, % at 7.6 µM; 120,000 tested, 0.02% active; AID 1242, 2008;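 active means inhibition above 30.3% in the primary screen of four-compound pools, then above 30% when the compound was retested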;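 further: compounds exposed to preformed 24 h biofilms for 48 h; 0% = untreated biofilm control and 100% = clotrimazole plus chlorhexidine kill blank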
#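 Test system: C. albicans biofilms. Buffer or medium: RPMI/MOPS medium, pH 7.0. Timing: 48 h compound exposure at 37 °C. Technique: Alamar Blue fluorescence. Evaluation: percent inhibition of biofilm viability.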
# Hck Nef HTS: inhibitors of Nef-activated human Hck kinase, primary screen, biochemical, Z-Lyte FRET, 384-well, Hck-YEEI. AID 463187, 2010. Recombinant Hck-YEEI plus Nef, Z-Lyte FRET kinase assay. 220,000 tested, 0.68% active. inhibition, % at 20 µM;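 active means Hck-Nef kinase inhibition above about 50%, limit read from the data; inactive means inhibition below that limit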;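 further: 0% = DMSO with Hck plus Nef and 100% = Hck alone without Nef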
# Arbovirus inh: antivirals against arbovirus infection, primary screen, cell-based, full library, 10K replicate subset; arbovirus infection cell-based antiviral screen; inhibition, % at 10 µM; 200,000 tested, 0.37% active; AID 1251, 2008; in the data active means inhibition above about 30%
# RAM network inh: inhibitors of the yeast RAM network, primary screen, dse1pr::URA3 reporter, 5-FOA selection; S. cerevisiae dse1pr::URA3 reporter, 5-FOA growth OD615, 2 d; analog-sensitive cbk1-as2 kinase mutant strain; inhibition, % at 50 µM; 190,000 tested, 1.8% active;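 active means inhibition above a set limit, 3 SD over mean compound inhibition, cut at about 8.4% in these data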;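 further: 0% = DMSO-only wells with no growth and 100% = 10 µM 1-NA-PP1 full growth; inhibition rescues growth on 5-FOA so higher OD means more RAM inhibition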
# An asterisk follows results filed as active; nt = no result given. This is a sample that favours compounds with a hit; in the whole collection about 4.6% have one here.
SMILES,NCF1 inh,WT yeast gro inh,Calb biofilm kill,Hck Nef HTS,Arbovirus inh,RAM network inh
O=C(O)c1ccccc1Nc1ccc([N+](=O)[O-])cc1,-4,-6,9,-1,37*,1
Cc1ccc(S(=O)(=O)NC(C(=O)Oc2ccc3c(C(F)(F)F)cc(=O)oc3c2)c2ccccc2)cc1 (centres undefined),-2,-8,0,-1,-6,4
Cn1ncc(C(N)=O)c1NC(=S)NC(=O)c1ccc(Br)o1,-2,17,14,17,-5,1
O=[N+]([O-])c1ccc(COc2cccc(CNc3ccc(F)cc3)c2)cc1,-9,48,15,0,-5,9.9*
CCCCn1c(CN2CCN(c3cccc(Cl)c3)CC2)nc2c1c(=O)n(C)c(=O)n2C,-8,72*,nt,1,-11,0
COc1cc(/C=C2/SC(=S)N(c3ccccc3)C2=O)ccc1Oc1nc(N2CCOCC2)nc(N2CCOCC2)n1,-29,5,22,1,4,9.3*
CCn1nc(C)c(NC(=O)Nc2cccc(Cl)c2Cl)c1C,-2,17,5,-2,32*,1
N#C/C(=C\c1cn[nH]c1-c1ccc(Cl)cc1)C(=O)NC1CC1,-7,-1,15,3,5,2
Cc1ccc(N2CC(C(=O)Nc3nnc(SCC(=O)Nc4cc(C)on4)s3)CC2=O)cc1 (centres undefined),-26,-2,11,9,-4,4
CN(C(=O)CSc1nnc(-c2cccs2)o1)C1CCS(=O)(=O)C1 (centres undefined),-3,-5,4,0,-2,-1
Cc1[nH]c2ccccc2c1C(=O)CSc1n[nH]c(N)n1,-2,6,26,20,2,0
Cc1cccc(C(=O)NC(=S)NNC(=O)COc2ccc(Cl)cc2)c1,-8,64*,2,7,-22,3
COc1ccc([N+](=O)[O-])cc1NC(=O)CC1SC(=Nc2cccc(C)c2C)N(/N=C/c2cccc(OC)c2OC)C1=O (centres undefined),-65,-4,10,11,16,10*
CCOC(=O)c1c(NC(=O)C(=O)N/N=C/c2ccccc2O)sc2c1CCCCC2,-6,-2,10,0,-31,4
O=C(/C=C/c1ccc(F)cc1)Nc1ccc(S(=O)(=O)Nc2ncccn2)cc1,120*,nt,13,7,nt,nt
CCOC(=O)c1oc2ccccc2c1CSc1nnnn1-c1ccc(C)cc1,-14,28,nt,3,0,10*
C=CCNC(=S)Nc1sc2c(c1C#N)CCCC2,-19,2,15,15,-2,3
Cc1ccc(C(C)C)c(OCc2nnc(SCC(=O)Nc3ncc(C)s3)n2C)c1,-9,-12,nt,10,0,8.6*
COc1ccc(/C=C(\CC(=O)O)c2nc3ccccc3o2)cc1,-12,-2,8,21,1,9.6*
Cc1ccc(N2CCN(C(=O)c3ccccc3Br)CC2)c(C)c1,-3,17,nt,-7,-12,-1
Cc1ccc(CNC(=O)C(Cc2ccccc2)NS(=O)(=O)c2cccs2)cc1 (centres undefined),-19,43,nt,1,-12,2
O=C1CN(C(=O)CCCc2c[nH]c3ccccc23)c2ccccc2N1,-21,11,nt,2,1,2
Cc1cccc(NC(=S)c2nc3ccccc3s2)c1,-5,67*,nt,2,3,3
COc1cccc(NC(=O)CSc2nnc(-c3cccc(OC(C)C)c3)n2N)c1,-3,3,nt,3,-4,11*
Cc1nc(N)sc1N=Nc1ccc(Br)cc1,7,66*,nt,1,-19,-1
SMILES,NCF1 inh,WT yeast gro inh,Calb biofilm kill,Hck Nef HTS,Arbovirus inh,RAM network inh
CNC(=S)N/N=C/c1cn(Cc2c(F)cccc2Cl)c2ccccc12,2,62*,17,2,-2,4
Cc1cc(Cl)cc(C)c1OCCCCn1ccnc1,-1,76*,nt,-3,-13,-1
COc1ccccc1CNC(=O)Nc1cccs1,-23,6,nt,-2,-12,1
COc1cccc(/C=C/C(=O)c2cccc([N+](=O)[O-])c2)c1,5,12,7,15,-13,1
OC(CNCCc1ccccc1)c1ccccc1 (centres undefined),-20,7,nt,-1,10,0
COCCSc1ccccc1C(=O)Nc1ccc2c(c1)OCO2,-3,-16,7,22,8,1
CC(C)(C)n1nnnc1C(c1ccc(C(F)(F)F)cc1)N(Cc1ccccc1)Cc1ccco1 (centres undefined),-16,-2,nt,1,0,11*
Cc1nc2c(ccc3nc(NC(=O)Cc4ccccc4)sc32)s1,-15,57,2,-1,-27,11*
O=C(O)CCCC(=O)NS(=O)(=O)c1ccc(Cl)cc1,-1,-19,nt,-17,8,0
COc1ccccc1CNC(=O)COC(=O)CCC(=O)c1cccs1,0,-14,16,16,0,0
N#Cc1c(N)nc2c3c(sc(=N)c2c1N)NC(=O)CC3c1ccccc1 (centres undefined),-51,9,nt,10,-3,3
O=C(OC1CCCCC1)c1ccc(NC(=O)c2ccco2)cc1,-21,71*,nt,1,2,1
Cc1ccc(CC2SC(=Nc3ccccc3)N(c3ccccc3)C2=O)cc1 (centres undefined),1,61*,15,3,-13,7
O=c1oc(-c2cccs2)nc2sc3c(c12)CCCC3,-13,10,nt,-2,34*,5
CC(=O)N1/C(=C/c2ccc(N(C)C)cc2)C(=O)c2ccccc21,-130,63*,0,28,-34,-2
CCN1CCN(S(=O)(=O)c2cc(C(=O)O)ccc2Cl)CC1,-24,nt,6,-3,nt,nt
O=C(c1ccc(Cl)cc1)N1CCN(c2ccc(F)cc2)CC1,-21,71*,10,10,-4,-1
Cc1cccc(Nc2c([N+](=O)[O-])cc(C(=O)N3CC(=O)Nc4ccccc43)cc2[N+](=O)[O-])c1,10,-17,11,18,8,9.5*
CCCc1cc(-c2nc(N)ncc2-c2csc(C)n2)c(O)cc1OC,-30,26,-5,43,-19,-1
CCOP(=O)(c1ccccc1)c1nc(-c2ccccc2Cl)oc1N1CCCCC1 (centres undefined),-6,66*,11,1,-35,5
COC(=O)c1sc(-c2ccccc2)cc1NC(=O)c1ccc(OC)cc1,-10,4,6,-10,-24,8.7*

# Bioassay records (PubChem)
